Experimental data as given in ChEMBL document CHEMBL4406800, “Discovery of Potent Protease-Activated Receptor 4 Antagonists with in Vivo Antithrombotic Efficacy” (J Med Chem, 2019).
pIC50: −log10 of the molar value.

How the values were obtained:
[1] = molecular target: T1, Proteinase-activated receptor 4 (Homo sapiens, UniProt Q96RI0); assay: Antagonist activity at full-length human PAR4 expressed in HEK293 cells assessed as inhibition of AYPGKF-induced intracellular calcium mobilization preincubated for 30 mins followed by AYPGKF addition and measured by calcium indicator-based FLIPR assay; assay type: functional, cell-based
T1 sequence (Q96RI0 whole entry): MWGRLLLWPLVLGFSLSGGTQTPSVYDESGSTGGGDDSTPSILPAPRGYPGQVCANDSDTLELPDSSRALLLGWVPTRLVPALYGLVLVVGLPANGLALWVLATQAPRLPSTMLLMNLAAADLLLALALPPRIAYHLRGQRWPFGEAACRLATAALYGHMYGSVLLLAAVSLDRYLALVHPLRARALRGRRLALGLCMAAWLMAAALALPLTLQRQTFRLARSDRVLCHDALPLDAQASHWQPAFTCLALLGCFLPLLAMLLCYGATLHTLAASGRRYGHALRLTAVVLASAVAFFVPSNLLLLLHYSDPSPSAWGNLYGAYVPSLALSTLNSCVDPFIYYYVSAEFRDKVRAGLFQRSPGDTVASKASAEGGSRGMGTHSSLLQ

[2] = Stability in rat liver microsomes assessed as parent compound remaining measured after 10 mins; assay type: ADME, Microsome; conditions: read-out: Stability
[3] = Stability in human liver microsomes assessed as parent compound remaining measured after 10 mins; assay type: ADME, Microsome; conditions: for remaining at 10 min: liver microsomes, read-out: Stability; for Stability: microsomes, 10 min
[4] = Half life in human liver microsomes; assay type: ADME, Microsome; conditions: for t1/2: microsomes
[5] = Clearance in rat at 2 mg/kg, po or 0.5 mg/kg, iv administered as infusion for 10 mins; assay type: ADME, organism-based; conditions: in vivo
[6] = Half life in rat at 2 mg/kg, po or 0.5 mg/kg, iv administered as infusion for 10 mins; assay type: ADME, organism-based; conditions: in vivo
[7] = Oral bioavailability in rat at 2 mg/kg; assay type: ADME, organism-based; conditions: in vivo
Outline: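 Rat dosing: iv 0.5 mpk as a 10 min infusion in 25/75 propylene glycol/PEG400 at 2 ml/kg. po 2 mpk in 5/5/90 EtOH/TPGS/PEG300 at 5 mL/kg.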

[8] = Half life in rat liver microsomes; assay type: ADME, Microsome

CC(C)Oc1nn2cc(-c3cc4ccccc4o3)nc2s1
pIC50 [1]: 6.12

COc1nn2cc(-c3cc4ccc(OC)c(OC)c4o3)nc2s1
remaining at 10 min [2]: 3%
remaining at 10 min [3]: 20%

COc1cc(OCc2ccccc2OC)c2cc(-c3cn4nc(OC)sc4n3)oc2c1
remaining at 10 min [2]: 28%
remaining at 10 min [3]: 82%
pIC50 [1]: 7.72

CCc1nn2cc(-c3cc4ccccc4o3)nc2s1
remaining at 10 min [2]: 3%
remaining at 10 min [3]: 30%
pIC50 [1]: 7.42

CNc1nn2cc(-c3cc4ccccc4o3)nc2s1
remaining at 10 min [2]: 2%
remaining at 10 min [3]: 65%
pIC50 [1]: 6.96

CCOc1nn2cc(-c3cc4ccccc4o3)nc2s1
remaining at 10 min [2]: 37%
remaining at 10 min [3]: 57%
pIC50 [1]: 7.17

COc1cc(OCc2ccc(Cl)cc2)c2cc(-c3cn4nc(OC)sc4n3)oc2c1
pIC50 [1]: 7.96

COc1cc(OCCOCc2ccccc2)c2cc(-c3cn4nc(OC)sc4n3)oc2c1
remaining at 10 min [2]: 25%
remaining at 10 min [3]: 75%
pIC50 [1]: 8.74

COc1cc(OCc2cccc(O)c2)c2cc(-c3cn4nc(OC)sc4n3)oc2c1
remaining at 10 min [2]: 49%
remaining at 10 min [3]: 97%
pIC50 [1]: 8.51

COc1cc(OCc2cccc(Oc3ccccc3)c2)c2cc(-c3cn4nc(OC)sc4n3)oc2c1
remaining at 10 min [2]: 42%
remaining at 10 min [3]: 86%
pIC50 [1]: 8.92

COc1cc(OCc2ccccc2OCc2ccccc2)c2cc(-c3cn4nc(OC)sc4n3)oc2c1
remaining at 10 min [2]: 22%
remaining at 10 min [3]: 94%
pIC50 [1]: 8.49

COc1nn2cc(-c3cc4c(OCc5ccccc5)cccc4o3)nc2s1
remaining at 10 min [2]: 75%
remaining at 10 min [3]: 85%
pIC50 [1]: 7.62

COc1cc(OCc2ccccc2C(F)(F)F)c2cc(-c3cn4nc(OC)sc4n3)oc2c1
pIC50 [1]: 8.47

CS(=O)(=O)c1nn2cc(-c3cc4ccccc4o3)nc2s1
pIC50 [1]: 6.09

COc1cc(OCc2ccc(C(F)(F)F)cc2)c2cc(-c3cn4nc(OC)sc4n3)oc2c1
remaining at 10 min [2]: 90%
remaining at 10 min [3]: 79%
pIC50 [1]: 8.37

COc1nn2cc(-c3cc4ccccc4o3)nc2s1
remaining at 10 min [2]: 31%
t1/2 [4]: 6.9 min
Stability [3]: 80%
pIC50 [1]: 8.40

COc1ccc2oc(-c3cn4nc(OC)sc4n3)cc2c1
remaining at 10 min [2]: 38%
remaining at 10 min [3]: 30%

COc1cccc(COc2cc(OC)cc3oc(-c4cn5nc(OC)sc5n4)cc23)c1
remaining at 10 min [2]: 34%
remaining at 10 min [3]: 69%
pIC50 [1]: 8.03

COc1cc(OCc2cccc(Sc3ccccc3)c2)c2cc(-c3cn4nc(OC)sc4n3)oc2c1
remaining at 10 min [2]: 45%
remaining at 10 min [3]: 80%
pIC50 [1]: 9.05

COc1cc(OCc2cccc(CCc3ccccc3)c2)c2cc(-c3cn4nc(OC)sc4n3)oc2c1
remaining at 10 min [2]: 68%
remaining at 10 min [3]: 99%
pIC50 [1]: 8.62

COc1cc(OCc2cccc(Cl)c2)c2cc(-c3cn4nc(OC)sc4n3)oc2c1
remaining at 10 min [2]: 79%
remaining at 10 min [3]: 82%
pIC50 [1]: 8.48

COc1ccc2cc(-c3cn4nc(OC)sc4n3)oc2c1
remaining at 10 min [2]: 55%
remaining at 10 min [3]: 57%

COc1cc(OCCOc2ccccc2)c2cc(-c3cn4nc(OC)sc4n3)oc2c1
remaining at 10 min [2]: 36%
remaining at 10 min [3]: 65%
pIC50 [1]: 9.09

COc1nn2cc(-c3cc4c(OC)ccc(OC)c4o3)nc2s1
remaining at 10 min [2]: 28%
remaining at 10 min [3]: 55%

COc1cc(OCc2cccc(C#N)c2)c2cc(-c3cn4nc(OC)sc4n3)oc2c1
remaining at 10 min [3]: 100%
pIC50 [1]: 9.01

COc1cc(OCc2ccc(OCc3ccccc3)cc2)c2cc(-c3cn4nc(OC)sc4n3)oc2c1
remaining at 10 min [2]: 84%
remaining at 10 min [3]: 88%
pIC50 [1]: 8.89

COc1cc(OCc2cccc(CO)c2)c2cc(-c3cn4nc(OC)sc4n3)oc2c1
pIC50 [1]: 7.57

COc1nn2cc(-c3cc4cccc(OC)c4o3)nc2s1
remaining at 10 min [2]: 11%
remaining at 10 min [3]: 25%
pIC50 [1]: 8.55

COc1cc(OCCc2ccccc2)c2cc(-c3cn4nc(OC)sc4n3)oc2c1
remaining at 10 min [2]: 43%
remaining at 10 min [3]: 89%
pIC50 [1]: 8.96

COc1cc(OC)c2cc(-c3cn4nc(OC)sc4n3)oc2c1
remaining at 10 min [2]: 70%
t1/2 [4]: 17 min
clearance [5]: 33 mL/min/kg
half-life [6]: 192 min
bioavailability [7]: 1%
Stability [3]: 86%
half-life [8]: 22 min

c1ccc2oc(-c3cn4nc(C5CC5)sc4n3)cc2c1
remaining at 10 min [2]: 53%
remaining at 10 min [3]: 62%
pIC50 [1]: 6.28

COc1nn2cc(-c3cc4ccc(OCc5ccccc5)cc4o3)nc2s1
remaining at 10 min [2]: 68%
remaining at 10 min [3]: 94%

COc1nn2cc(-c3cc4c(OC)cccc4o3)nc2s1
remaining at 10 min [2]: 42%
remaining at 10 min [3]: 40%
pIC50 [1]: 8.12

CCSc1nn2cc(-c3cc4ccccc4o3)nc2s1
remaining at 10 min [2]: 35%
remaining at 10 min [3]: 45%
pIC50 [1]: 5.54

COc1cc(OCc2ccccc2)c2cc(-c3cn4nc(OC)sc4n3)oc2c1
bioavailability [7]: 27%

COc1cc(OCc2cccc(COc3ccccc3)c2)c2cc(-c3cn4nc(OC)sc4n3)oc2c1
remaining at 10 min [2]: 64%
remaining at 10 min [3]: 86%
pIC50 [1]: 8.49

COc1ccc(COc2cc(OC)cc3oc(-c4cn5nc(OC)sc5n4)cc23)cc1
remaining at 10 min [2]: 64%
remaining at 10 min [3]: 73%
pIC50 [1]: 8.80

CSc1nn2cc(-c3cc4ccccc4o3)nc2s1
remaining at 10 min [2]: 4%
half-life ([4]; liver microsomes): 5.4 min
remaining at 10 min [3]: 25%
pIC50 [1]: 7.96

Cc1nn2cc(-c3cc4ccccc4o3)nc2s1
remaining at 10 min [2]: 4%
remaining at 10 min [3]: 20%
pIC50 [1]: 7.43

COc1cc(OCc2ccccc2Cl)c2cc(-c3cn4nc(OC)sc4n3)oc2c1
remaining at 10 min [2]: 78%
remaining at 10 min [3]: 95%
pIC50 [1]: 8.64

COc1cc(OCc2ccccc2C)c2cc(-c3cn4nc(OC)sc4n3)oc2c1
remaining at 10 min [2]: 46%
remaining at 10 min [3]: 90%
pIC50 [1]: 8.80

COc1cc(OCc2cccc(C(F)(F)F)c2)c2cc(-c3cn4nc(OC)sc4n3)oc2c1
remaining at 10 min [2]: 79%
remaining at 10 min [3]: 93%
pIC50 [1]: 8.51

c1ccc(Sc2nn3cc(-c4cc5ccccc5o4)nc3s2)cc1
pIC50 [1]: 5.72
